In ChEMBL document CHEMBL1255392, “Pharmacokinetics of acyclovir and its metabolites in cerebrospinal fluid and systemic circulation after administration of high-dose valacyclovir in subjects with normal and impaired renal function” (Antimicrob Agents Chemother, 2010):
Each block holds one compound with its values, some of them ahead of it.

Assays:
Homo sapiens [1] = assay: Tmax in human systemic circulation with normal renal function assessed as 8-OH-ACV level at 2000 mg, po every 6 hrs measured after fifth dose by LC/MS; type: ADME, organism-based; settings: in vivo
How it was run: (§1)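 Six volunteers with normal renal function fasted from 8 h before to 2 h after the fifth dose. Intrathecal-catheter CSF and venous blood were sampled at 0–8 h and stored at −70°C. Noncompartmental Cmax, tmax and AUCτ (0–6 h) were derived; Cavg = AUCτ/τ.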

Homo sapiens [2] = assay: Ratio of Cmax in human CSF to Cmax in human plasma with chronic kidney disease assessed as 8-OH-ACV level at 1500 mg, po every 12 hrs measured after fifth dose by LC/MS; type: ADME, organism-based
Homo sapiens [3] = assay: Cmax in human systemic circulation with chronic kidney disease assessed as 8-OH-ACV level at 1500 mg, po every 12 hrs measured after fifth dose by LC/MS; type: ADME, organism-based; design: dose 1500 mg, route oral; settings: in vivo
How it was run: (§2)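 Three CKD adults (CrCl ~15–30 ml/min) fasted around the final dose. Lumbar intrathecal catheter CSF and EDTA venous blood were taken predose and at 0.5–8 h plus 12 h, then stored at −70°C. Metabolites in serum/CSF were measured by SPE with isotope-labelled internal standards, reversed-phase HPLC and positive-ion MRM MS.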

Homo sapiens [4] = assay: Drug level in human plasma with normal renal function assessed as 8-OH acyclovir level at 2000 mg, po every 6 hrs measured after fifth dose by LC/MS; type: ADME, organism-based; settings: in vivo, read-out: Drug uptake; how it was run: as §1
Homo sapiens [5] = assay: Ratio of Cmax in human CSF to Cmax in human plasma with normal renal function assessed as 8-OH-ACV level at 2000 mg, po every 6 hrs measured after fifth dose by LC/MS; type: ADME, organism-based
How it was run: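 For each normal-renal-function subject, the metabolite CSF Cmax was divided by the serum Cmax from samples taken 0–8 h after the fifth dose. Both were measured by LC/MS with isotope-labelled internal standards, and the ratio is given as mean ± SD.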

Homo sapiens [6] = assay: Cmax in human CSF with chronic kidney disease assessed as 8-OH-ACV level at 1500 mg, po every 12 hrs measured after fifth dose by LC/MS; type: ADME, organism-based, Cerebrospinal fluid; design: dose 1500 mg, route oral; settings: in vivo; how it was run: as §2
Homo sapiens [7] = assay: AUC (0 to 6 hrs) in human systemic circulation with normal renal function assessed as 8-OH-ACV level at 2000 mg, po every 6 hrs measured after fifth dose by LC/MS; type: ADME, organism-based, Plasma; design: dose 2000 mg, time < 6 hr, route oral; settings: in vivo; how it was run: as §1
Homo sapiens [8] = assay: Tmax in human CSF with chronic kidney disease assessed as 8-OH-ACV level at 1500 mg, po every 12 hrs measured after fifth dose by LC/MS; type: ADME, organism-based, Cerebrospinal fluid; settings: in vivo; how it was run: as §2
Homo sapiens [9] = assay: AUC (0 to 12 hrs) in human CSF with chronic kidney disease assessed as 8-OH-ACV level at 1500 mg, po every 12 hrs measured after fifth dose by LC/MS; type: ADME, organism-based; design: dose 1500 mg, time < 12 hr, route oral; settings: in vivo; how it was run: as §2
Homo sapiens [10] = assay: AUC (0 to 12 hrs) in human systemic circulation with chronic kidney disease assessed as 8-OH-ACV level at 1500 mg, po every 12 hrs measured after fifth dose by LC/MS; type: ADME, organism-based; design: dose 1500 mg, time < 12 hr, route oral; settings: in vivo; how it was run: as §2
Homo sapiens [11] = assay: Tmax in human systemic circulation with chronic kidney disease assessed as 8-OH-ACV level at 1500 mg, po every 12 hrs measured after fifth dose by LC/MS; type: ADME, organism-based; settings: in vivo; how it was run: as §2
Homo sapiens [12] = assay: AUC (0 to 6 hrs) in human CSF with normal renal function assessed as 8-OH-ACV level at 2000 mg, po every 6 hrs measured after fifth dose by LC/MS; type: ADME, organism-based; design: dose 2000 mg, time < 6 hr, route oral; settings: in vivo; how it was run: as §1
Homo sapiens [13] = assay: Drug level in human plasma with chronic kidney disease assessed as 8-OH acyclovir level at 1500 mg, po every 12 hrs measured after fifth dose by LC/MS; type: ADME, organism-based; settings: in vivo, read-out: Drug uptake; how it was run: as §2
Homo sapiens [14] = assay: Cmax in human systemic circulation with normal renal function assessed as 8-OH-ACV level at 2000 mg, po every 6 hrs measured after fifth dose by LC/MS; type: ADME, organism-based; design: dose 2000 mg, route oral; settings: in vivo; how it was run: as §1
Homo sapiens [15] = assay: Drug level in human CSF with chronic kidney disease assessed as 8-OH acyclovir level at 1500 mg, po every 12 hrs measured after fifth dose by LC/MS; type: ADME, organism-based; settings: in vivo, read-out: Drug uptake; how it was run: as §2
Homo sapiens [16] = assay: Cmax in human CSF with normal renal function assessed as 8-OH-ACV level at 2000 mg, po every 6 hrs measured after fifth dose by LC/MS; type: ADME, organism-based, Cerebrospinal fluid; design: dose 2000 mg, route oral; settings: in vivo; how it was run: as §1
Homo sapiens [17] = assay: Tmax in human CSF with normal renal function assessed as 8-OH-ACV level at 2000 mg, po every 6 hrs measured after fifth dose by LC/MS; type: ADME, organism-based, Cerebrospinal fluid; settings: in vivo; how it was run: as §1
Homo sapiens [18] = assay: Drug level in human CSF with normal renal function assessed as 8-OH acyclovir level at 2000 mg, po every 6 hrs measured after fifth dose by LC/MS; type: ADME, organism-based; settings: in vivo, read-out: Drug uptake; how it was run: as §1
[19] = Cmax in human systemic circulation with chronic kidney disease at 1500 mg, po every 12 hrs measured after fifth dose by radioimmunoassay; type: ADME, organism-based; design: dose 1500 mg, route oral; settings: plasma
How it was run: (§3)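 Three chronic kidney disease subjects (CrCl ∼15 to 30 ml/min) took valacyclovir 1,500 mg orally every 12 h for 5 doses, fasting from 8 h before to 2 h after the fifth dose. Plasma was drawn at 0, 0.5, 1, 1.5, 2, 3, 4, 6, 8 and 12 h. Acyclovir was measured by scintillation proximity radioimmunoassay.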

[20] = Drug level in human CSF with normal renal function at 2000 mg, po every 6 hrs measured after fifth dose by radioimmunoassay; type: ADME, organism-based; settings: read-out: Drug uptake
How it was run: (§4)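 Normal-renal-function subjects (n=6) took an oral dose every 6 h for 5 doses. Serial lumbar-catheter CSF was collected on ice predose through 8 h after the last dose. Acyclovir was assayed by scintillation proximity radioimmunoassay validated for CSF (range 1.4–90 ng/ml; 1:10 dilution; LLQ 14.1 ng/ml). Cmax, tmax and AUCτ over 0–6 h were computed noncompartmentally.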

[21] = Drug level in human plasma with chronic kidney disease at 1500 mg, po every 12 hrs measured after fifth dose by radioimmunoassay; type: ADME, organism-based; settings: read-out: Drug uptake; how it was run: as §3
[22] = AUC (0 to 12 hrs) in human systemic circulation with chronic kidney disease at 1500 mg, po every 12 hrs measured after fifth dose by radioimmunoassay; type: ADME, organism-based; design: dose 1500 mg, time < 12 hr, route oral; settings: plasma; how it was run: as §3
[23] = AUC (0 to 6 hrs) in human systemic circulation with normal renal function at 2000 mg, po every 6 hrs measured after fifth dose by radioimmunoassay; type: ADME, organism-based; design: time < 6 hr, dose 2000 mg, route oral; settings: plasma
How it was run: (§5)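 Six subjects with normal renal function took valacyclovir 2,000 mg orally every 6 h for 5 doses, fasting from 8 h before to 2 h after the fifth dose. Plasma was drawn at 0, 0.5, 1, 1.5, 2, 3, 4, 6 and 8 h. Acyclovir was measured by scintillation proximity radioimmunoassay (LLQ 14.1 ng/ml). Noncompartmental analysis gave AUC over 0–6 h, Cmax and tmax, with Cavg = AUCτ/τ.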

[24] = Cmax in human systemic circulation with normal renal function at 2000 mg, po every 6 hrs measured after fifth dose by radioimmunoassay; type: ADME, organism-based; design: dose 2000 mg, route oral; settings: plasma; how it was run: as §5
[25] = AUC (0 to 6 hrs) in human CSF with normal renal function at 2000 mg, po every 6 hrs measured after fifth dose by radioimmunoassay; type: ADME, organism-based; design: time < 6 hr, dose 2000 mg, route oral; how it was run: as §4
[26] = Tmax in human systemic circulation with chronic kidney disease at 1500 mg, po every 12 hrs measured after fifth dose by radioimmunoassay; type: ADME, organism-based; settings: plasma; how it was run: as §3
[27] = Tmax in human CSF with chronic kidney disease at 1500 mg, po every 12 hrs measured after fifth dose by radioimmunoassay; type: ADME, organism-based, Cerebrospinal fluid
How it was run: (§6)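 CKD subjects (n=3) received an oral dose every 12 h for 5 doses. CSF was drawn through an indwelling lumbar catheter predose and at 0.5, 1, 1.5, 2, 3, 4, 6, 8 and 12 h after the fifth dose. Acyclovir was quantified by automated scintillation proximity radioimmunoassay with a monoclonal antibody; the standard curve was 1.4–90 ng/ml and LLQ 14.1 ng/ml. Noncompartmental parameters were calculated over 0–12 h.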

[28] = Tmax in human systemic circulation with normal renal function at 2000 mg, po every 6 hrs measured after fifth dose by radioimmunoassay; type: ADME, organism-based; settings: plasma; how it was run: as §5
[29] = AUC (0 to 12 hrs) in human CSF with chronic kidney disease at 1500 mg, po every 12 hrs measured after fifth dose by radioimmunoassay; type: ADME, organism-based; design: time < 12 hr, dose 1500 mg, route oral; how it was run: as §6
[30] = Cmax in human CSF with normal renal function at 2000 mg, po every 6 hrs measured after fifth dose by radioimmunoassay; type: ADME, organism-based, Cerebrospinal fluid; design: dose 2000 mg, route oral; how it was run: as §4
[31] = Drug level in human plasma with normal renal function at 2000 mg, po every 6 hrs measured after fifth dose by radioimmunoassay; type: ADME, organism-based; settings: read-out: Drug uptake; how it was run: as §5
[32] = Cmax in human CSF with chronic kidney disease at 1500 mg, po every 12 hrs measured after fifth dose by radioimmunoassay; type: ADME, organism-based, Cerebrospinal fluid; design: dose 1500 mg, route oral; how it was run: as §6
[33] = Tmax in human CSF with normal renal function at 2000 mg, po every 6 hrs measured after fifth dose by radioimmunoassay; type: ADME, organism-based, Cerebrospinal fluid; how it was run: as §4
[34] = Drug level in human CSF with chronic kidney disease at 1500 mg, po every 12 hrs measured after fifth dose by radioimmunoassay; type: ADME, organism-based; settings: read-out: Drug uptake; how it was run: as §6

Tmax (Homo sapiens [1]): 3.5 h | Ratio (Homo sapiens [2]): 0.19 | Cmax (Homo sapiens [3]): 1.6 µM | concentration (Homo sapiens [4]): 0.24 µM | Ratio (Homo sapiens [5]): 0.2 | Cmax (Homo sapiens [6]): 0.29 µM | AUC (Homo sapiens [7]): 1.4 µM·h | Tmax (Homo sapiens [8]): 7 h | AUC (Homo sapiens [9]): 3.1 µM·h | AUC (Homo sapiens [10]): 17 µM·h | Tmax (Homo sapiens [11]): 4 h | AUC (Homo sapiens [12]): 0.34 µM·h | concentration (Homo sapiens [13]): 1.4 µM | Cmax (Homo sapiens [14]): 0.32 µM | concentration (Homo sapiens [15]): 0.26 µM | Cmax (Homo sapiens [16]): 0.062 µM | Tmax (Homo sapiens [17]): 2.4 h | concentration (Homo sapiens [18]): 0.06 µM
Compound: Nc1nc2c(nc(O)n2COCCO)c(=O)[nH]1

Cmax [19]: 82 µM | concentration at 6 h [20]: 6.25 µM | concentration at 12 h [21]: 48 µM | AUC at 12 h [22]: 577 µM·h | AUC at 6 h [23]: 137 µM·h | Cmax [24]: 42 µM | AUC at 6 h [25]: 37 µM·h | Tmax [26]: 2 h | Tmax [27]: 5.3 h | Tmax [28]: 2.1 h | AUC at 12 h [29]: 159 µM·h | Cmax [30]: 7.8 µM | concentration at 6 h [31]: 23 µM | Cmax [32]: 16 µM | Tmax [33]: 2.3 h | concentration at 12 h [34]: 13.3 µM
Compound: Nc1nc2c(ncn2COCCO)c(=O)[nH]1 [ACYCLOVIR]
